Results taken from ChEMBL document CHEMBL1133766, “Enkephalin glycopeptide analogues produce analgesia with reduced dependence liability” (J Med Chem, 2000).

Tests used:
Rattus norvegicus [1] = assay: Amount of the drug required to produce 50% antinociception when administered intracerebroventricularly; value ranges from 0.05-0.09; type: functional
Outline: (§1)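 55 °C tail-flick test after a single injection by the route named in the line, with graded doses giving a dose-response. % antinociception = 100 × [test latency − control latency]/[15 − control latency]. A50 is the amount of drug giving 50% antinociception, derived from the dose-response curve.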

Rattus norvegicus [2] = assay: Amount of the drug required to produce 50% antinociception when administered subcutaneously; value ranges from 15.9-26.0; type: functional; outline: as §1
Rattus norvegicus [3] = assay: Amount of the drug required to produce 50% antinociception when administered intraperitoneally; value ranges from 124.0-151.8; type: functional; outline: as §1
Rattus norvegicus [4] = assay: Amount of the drug required to produce 50% antinociception when administered intravenously; value ranges from 35.4-60.7; type: functional; outline: as §1
[5] = (§2) Opioid receptor activity was evaluated using guinea pig ileum (GPI) assay; type: tissue-based; details: Cavia porcellus
Mu-type opioid receptor = Mu-type opioid receptor (Homo sapiens, UniProt P35372); assay: Binding affinity towards Opioid receptor mu 1 was evaluated
[6] = biological target: Delta-type opioid receptor (Homo sapiens, UniProt P41143); assay: Binding affinity towards Opioid receptor delta 1 was evaluated
Opioid receptor = Opioid receptor (Mus musculus, UniProt P42866+P32300+P33534); assay: (§3) Opioid receptor activity was evaluated using mouse vas deferens (MVD) assay; type: tissue-based
Rattus norvegicus [7] = assay: Amount of the drug required to produce 50% antinociception when administered intravenously; value ranges from 4.9-7.9; type: functional; outline: as §1
Rattus norvegicus [8] = assay: Amount of the drug required to produce 50% antinociception when administered subcutaneously; value ranges from 10.2-17.0; type: functional; outline: as §1
Rattus norvegicus [9] = assay: Amount of the drug required to produce 50% antinociception when administered intracerebroventricularly; value ranges from 1.8-4.2; type: functional; outline: as §1
Rattus norvegicus [10] = assay: Amount of the drug required to produce 50% antinociception when administered intraperitoneally; value ranges from 11.8-18.0; type: functional; outline: as §1
Mus musculus = organism: Mus musculus; assay: as §3; type: functional, organism-based
[11] = as §2; type: functional, tissue-based; details: Cavia porcellus
Rattus norvegicus [12] = assay: Amount of the drug required to produce 50% antinociception when administered intracerebroventricularly; value ranges from 0.01-0.04; type: functional; outline: as §1
Rattus norvegicus [13] = assay: Amount of the drug required to produce 50% antinociception when administered subcutaneously; value ranges from 4.9-10.00; type: functional; outline: as §1
Rattus norvegicus [14] = assay: Amount of the drug required to produce 50% antinociception when administered intraperitoneally; value ranges from 21.2-55.5; type: functional; outline: as §1
Rattus norvegicus [15] = assay: Amount of the drug required to produce 50% antinociception when administered intravenously; value ranges from 8.5-15.2; type: functional; outline: as §1

Delta-type opioid receptor, sequence (P41143 whole entry): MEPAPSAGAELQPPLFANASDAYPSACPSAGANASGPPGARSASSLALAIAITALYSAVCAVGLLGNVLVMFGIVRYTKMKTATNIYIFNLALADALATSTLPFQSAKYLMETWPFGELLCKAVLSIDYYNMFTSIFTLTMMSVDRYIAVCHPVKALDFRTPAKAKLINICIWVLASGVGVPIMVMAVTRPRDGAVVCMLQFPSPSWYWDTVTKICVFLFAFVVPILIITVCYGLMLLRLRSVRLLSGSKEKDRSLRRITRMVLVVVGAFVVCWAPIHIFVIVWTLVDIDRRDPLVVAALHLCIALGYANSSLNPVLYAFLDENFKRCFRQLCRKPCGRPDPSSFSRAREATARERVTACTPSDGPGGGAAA
Mu-type opioid receptor, sequence (P35372 whole entry): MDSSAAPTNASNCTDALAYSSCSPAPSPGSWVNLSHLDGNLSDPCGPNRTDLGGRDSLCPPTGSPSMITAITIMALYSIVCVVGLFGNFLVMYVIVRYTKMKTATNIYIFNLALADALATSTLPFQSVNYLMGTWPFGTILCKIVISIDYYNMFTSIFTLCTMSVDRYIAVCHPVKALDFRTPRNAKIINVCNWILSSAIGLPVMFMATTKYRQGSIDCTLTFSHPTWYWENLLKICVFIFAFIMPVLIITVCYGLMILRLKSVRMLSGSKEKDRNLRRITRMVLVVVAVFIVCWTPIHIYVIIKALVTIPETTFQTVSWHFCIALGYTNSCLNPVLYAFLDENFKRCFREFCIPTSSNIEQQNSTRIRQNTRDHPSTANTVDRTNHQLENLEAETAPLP

In the case of `CC(C)C[C@H](NC(=O)[C@H](Cc1ccccc1)NC(=O)CNC(=O)[C@H](NC(=O)[C@@H](N)Cc1ccc(O)cc1)[C@H](C)O)C(=O)N[C@@H](CO)C(N)=O` [listing 1 of 2 here], the A50 (Rattus norvegicus [1]) is reported as 0.07 nM, the A50 (Rattus norvegicus [2]) is reported as 20.3 mM/kg and the A50 (Rattus norvegicus [3]) is reported as 137.2 mM/kg. For the same compound, the A50 (Rattus norvegicus [4]) was 46.4 mM/kg.

`CC(C)C[C@H](NC(=O)[C@H](Cc1ccccc1)NC(=O)CNC(=O)[C@H](NC(=O)[C@@H](N)Cc1ccc(O)cc1)[C@H](C)O)C(=O)N[C@@H](CO)C(N)=O` [listing 2 of 2 here] gave an IC50 [5] of 25 nM, an IC50 (Mu-type opioid receptor) of 4 nM and an IC50 [6] of 2.4 nM. It also gave an IC50 (Opioid receptor) of 2.7 nM.

Work on `CN1CC[C@]23c4c5ccc(O)c4O[C@H]2[C@@H](O)C=C[C@H]3[C@H]1C5` [MORPHINE] yielded an A50 (Rattus norvegicus [7]) of 6.3 mM/kg, an A50 (Rattus norvegicus [8]) of 13.2 mM/kg and an A50 (Rattus norvegicus [9]) of 2.7 nM. The A50 (Rattus norvegicus [10]) was 14.6 mM/kg.

`CC(C)C[C@H](NC(=O)[C@H](Cc1ccccc1)NC(=O)CNC(=O)[C@H](NC(=O)[C@@H](N)Cc1ccc(O)cc1)[C@H](C)O)C(=O)N[C@@H](CO[C@H]1O[C@@H](CO)[C@H](O)[C@@H](O)[C@H]1O)C(N)=O` [listing 1 of 2 here] gave an IC50 (Mus musculus) of 1.6 nM, an IC50 [11] of 33.8 nM and an IC50 (Mu-type opioid receptor) of 8.2 nM. For the same compound, the IC50 [6] was 3.4 nM.

For `CC(C)C[C@H](NC(=O)[C@H](Cc1ccccc1)NC(=O)CNC(=O)[C@H](NC(=O)[C@@H](N)Cc1ccc(O)cc1)[C@H](C)O)C(=O)N[C@@H](CO[C@H]1O[C@@H](CO)[C@H](O)[C@@H](O)[C@H]1O)C(N)=O` [listing 2 of 2 here], the A50 (Rattus norvegicus [12]) was 0.02 nM, the A50 (Rattus norvegicus [13]) was 7.2 mM/kg and the A50 (Rattus norvegicus [14]) was 34.3 mM/kg. It also gave an A50 (Rattus norvegicus [15]) of 11.4 mM/kg.
